# Results gathered from unrelated publications.
# Lines come from different studies, so protocols differ.
# Target: Mitogen-activated protein kinase kinase kinase 14 (MAP3K14, Homo sapiens, UniProt Q99558)
Structure (SMILES),read-out,technique,tested at,remaining binding [%]
CC(=O)N1CCC(c2ccc(C(=O)NC(=N)N)cc2C(F)(F)F)CC1,cell-free assay,competition with immobilised ligand,1 µM,100
COc1cnc(Nc2cccc(S(N)(=O)=O)c2)nc1N1CCN(c2ccccc2)C(=O)C1,binding,competition with immobilised ligand,1 µM,89
O=C(NCC1CCOCC1)c1n[nH]cc1NC(=O)c1c(F)cccc1F,binding,competition with immobilised ligand,1 µM,79
N[C@H]1CCN(c2nccc(-c3cnn4ncccc34)n2)C1,binding,competition with immobilised ligand,1 µM,100
CCCCN(CCCC)C(=O)CN1C[C@H](c2cc(OC)c3c(c2)OCO3)[C@@H](C(=O)O)[C@@H]1CC(C)(C)CCC,cell-free assay,competition with immobilised ligand,1 µM,100
CN(C)c1ncc(F)c(-c2cnn3ncccc23)n1,binding,competition with immobilised ligand,1 µM,75
O=C(NCc1ncc(C(F)(F)F)cc1Cl)c1ccc2c(c1)C1(CCS(=O)(=O)CC1)[C@@H](C1CC1)N2S(=O)(=O)c1ccc(F)cc1,cell-free assay,competition with immobilised ligand,1 µM,71
COc1ncc2cc3ccccc3nc2c1C#N,cell-free assay,competition with immobilised ligand,5 µM,76
O=C(NCCCN1CCOCC1)c1ccc(Nc2ncc(Cl)c(-c3ccc(Cl)s3)n2)cc1,binding,competition with immobilised ligand,1 µM,49
Cc1noc([C@H]2C[C@@H](c3ccc(C(F)(F)F)cc3)CN(C(=O)N3CCS(=O)(=O)C3)C2)n1,cell-free assay,competition with immobilised ligand,1 µM,91
FC(F)(F)Oc1cccc(-c2cnc3ccc(-c4ccncc4)nn23)c1,cell-free assay,competition with immobilised ligand,5 µM,37
CN(c1nccc(-c2cnn3ncccc23)n1)C1CC1,binding,,1 µM,100
O=C(NCCCN1CCOCC1)c1ccc(Nc2nccc(-c3cc4ccccc4s3)n2)cc1,binding,competition with immobilised ligand,1 µM,87
c1ccc(N2CCN(Cc3nc4ccccc4[nH]3)CC2)nc1,binding,competition with immobilised ligand,1 µM,94
F[C@@H]1CCN(c2nccc(-c3cnn4ncccc34)n2)C1,binding,,1 µM,100
Nc1cnc(N2CCc3cc(S(=O)(=O)Nc4c(F)cc(Cl)cc4F)cc(N4CCCC4=O)c32)nc1,cell-free assay,competition with immobilised ligand,1 µM,75
C[C@H]1CCN(c2nccc(-c3cnn4ncccc34)n2)C1,binding,competition with immobilised ligand,1 µM,82
O=C(c1ccc(Nc2ncc(Cl)c(-c3ccc(Cl)s3)n2)cc1)N1CCC(N2CCCC2)CC1,binding,competition with immobilised ligand,1 µM,22
Cc1cnn2ncc(-c3ccnc(N(C)C)n3)c2c1,binding,,1 µM,80
c1cncc(-c2cccc(Nc3nccc(NC4CCCCC4)n3)c2)c1,binding,competition with immobilised ligand,10 µM,96
